Laboratory results from publication PMC4659844 (Clinical Drug Investigation, 2015).
Where two headings read alike, the source gives them in different places.

What was measured:
[1] = cited from earlier work
[2] = assay type: in vivo, human; details: for percentage of total exposure (AUC0–∞) after 7 days / percentage of total exposure (AUC0–∞) after 14 days: based on mean partial AUCs
QTc = details: cited from earlier work
[3] = test system: healthy Japanese subjects; experiment: Safety and tolerability; assay type: in vivo, human
Method in brief: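 Double-blind, placebo-controlled single 30-min IV infusion (300 ml, in 5 % dextrose with sterile water) of test compound or placebo. Groups: 500 mg, 5 active/1 placebo; 1000 mg, 10 active/2 placebo. Safety was assessed by physical examination, chemistry, hematology, urinalysis, heart rate, blood pressure, respiratory rate, oral temperature, and monitoring of concomitant medications and adverse events, queried on all study days with non-leading questions.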

cytochrome P450 (CYP) = details: background statement, no reference given; cited from earlier work
[4] = 500 mg and 1000 mg single IV infusion, range of the two dose means
[5] = 500 mg single IV infusion, healthy Japanese subjects, range of subjects, n = 5
[6] = 1000 mg single IV infusion, healthy Japanese subjects, range of subjects, n = 10

CN[C@H]1C(=O)N[C@@H]2Cc3ccc(cc3)Oc3cc4cc(c3O[C@@H]3O[C@H](C(=O)O)[C@@H](O)[C@H](O)[C@H]3NC(=O)CCCCCCCCC(C)C)Oc3ccc(cc3Cl)[C@@H](O)[C@@H]3NC(=O)[C@H](NC(=O)[C@@H]4NC(=O)[C@@H](NC2=O)c2cc(cc(O)c2Cl)Oc2cc1ccc2O)c1ccc(O)c(c1)-c1c(O[C@H]2O[C@H](CO)[C@@H](O)[C@H](O)[C@@H]2O)cc(O)cc1[C@@H](C(=O)NCCCN(C)C)NC3=O [Dalbavancin]
terminal half-life (t1/2) [1]: 2 weeks
terminal t1/2 ([1]; studies with follow-up periods as long as 70 days): ≤ 372 h
mean CL across two dose concentrations [2, 4]: 40.5 to 42.2 mL/h
mean Vd across two dose concentrations [2, 4]: 11,301 to 12,182 ml
percentage of total exposure (AUC0–∞) after 7 days ([2]; 500 mg single IV infusion): approximately 47%
percentage of total exposure (AUC0–∞) after 14 days ([2]; 500 mg single IV infusion): ~70%
mean AUC%extrap (percentage of AUC0–∞ obtained by extrapolation) ([2]; 500 mg single IV infusion, healthy Japanese subjects): 9.83%
Vd, range [2, 5]: 11,412–14,205 ml
terminal phase t1/2, range [2, 5]: 182 to 240 h
percentage of total exposure (AUC0–∞) after 7 days ([2]; 1000 mg single IV infusion): approximately 49%
percentage of total exposure (AUC0–∞) after 14 days ([2]; 1000 mg single IV infusion): ~73%
mean AUC%extrap (percentage of AUC0–∞ obtained by extrapolation) ([2]; 1000 mg single IV infusion, healthy Japanese subjects): 8.34%
CL, range [2, 6]: 34.8 to 45.8 mL/h
Vd, range [2, 6]: 8999–13,691 ml
terminal phase t1/2, range [2, 6]: 162 to 220 h
QTc prolongation (QTc): no evidence of QTc prolongation
tolerability ([3]; 500 mg and 1000 mg as single 30-min infusions, healthy Japanese subjects): well tolerated
serious adverse events, deaths, discontinuations due to a TEAE ([3]; 500 mg and 1000 mg single IV infusion, healthy Japanese subjects): no serious adverse event occurred
investigator-assessed relation of dizziness to study medication ([3]; 500 mg dose group): unlikely to be related
investigator-assessed relation of dyspepsia to study medication ([3]; 500 mg dose group): not related
investigator-assessed relation of rash and diarrhea to study medication ([3]; 1000 mg dose group): possibly related
subjects with at least one TEAE, percentage ([3]; Dalbavancin 500 mg single IV infusion, N = 5): 40%
subjects with at least one TEAE, percentage ([3]; Dalbavancin 1000 mg single IV infusion, N = 10): 30%
clinical laboratory values (chemistry, hematology, urinalysis) ([3]; any dose group, change from baseline): No clinically relevant, abnormal laboratory values were reported
intensity of TEAEs ([3]; subjects receiving dalbavancin in both dose groups (500 mg, 1000 mg)): mild intensity
CYP oxidative metabolism (cytochrome P450 (CYP)): does not undergo cytochrome P450 (CYP) oxidative metabolism
substrate, inhibitor or inducer of CYP isozymes (cytochrome P450 (CYP)): is not a substrate, inhibitor or inducer of any known CYP-isozyme
